Compound activity: PubChem, several laboratories
CaV13 ICDI inh – Primary screen for inhibitors of IQ motif and Ca2+-dependent inactivation inhibitor domain binding in CACNA1D, Förster resonance energy transfer in living cells, …. inhibition, % at 12.3 µM. HEK cells, CFP/YFP FRET ICDI-IQ, plate reader, 10 min; percent FRET-ratio fall versus neutral wells. AID 743397. 340,000 compounds, 0.098% hits;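 active = mean replicate inhibition of at least 30% and at least 1% of replicates passing that level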;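 note: 0% = median of the neutral control wells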
Runt-CBFb FRET – inhibitors of human RUNX1 Runt domain binding to CBFb; Q01196+Q13951; Cerulean-Runt/Venus-CBFb FRET ratio 530/480, 1 h; inhibition, % at 20 µM; 220,000 compounds, 0.46% hits; AID 1496;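 active = inhibition over about 50% at 20 µM in the single-dose screen, limit read from the data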;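 note: 0% = DMSO wells and 100% = excess unlabeled CBFb competitor control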
Target sequence (Q01196 whole entry, looked up, the tested form may be a part): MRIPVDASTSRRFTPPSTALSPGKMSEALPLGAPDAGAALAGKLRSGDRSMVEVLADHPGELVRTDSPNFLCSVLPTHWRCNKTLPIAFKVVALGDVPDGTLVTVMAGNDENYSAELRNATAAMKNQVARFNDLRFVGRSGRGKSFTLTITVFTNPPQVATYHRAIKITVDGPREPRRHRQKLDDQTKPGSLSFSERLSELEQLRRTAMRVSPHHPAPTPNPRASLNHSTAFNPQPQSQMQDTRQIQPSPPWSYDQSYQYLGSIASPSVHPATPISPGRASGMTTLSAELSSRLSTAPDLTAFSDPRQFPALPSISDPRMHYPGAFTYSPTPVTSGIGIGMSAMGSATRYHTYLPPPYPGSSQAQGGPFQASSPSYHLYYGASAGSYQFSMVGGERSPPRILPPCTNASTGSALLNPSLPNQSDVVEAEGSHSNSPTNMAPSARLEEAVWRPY
Target sequence (Q13951 whole entry, looked up, the tested form may be a part): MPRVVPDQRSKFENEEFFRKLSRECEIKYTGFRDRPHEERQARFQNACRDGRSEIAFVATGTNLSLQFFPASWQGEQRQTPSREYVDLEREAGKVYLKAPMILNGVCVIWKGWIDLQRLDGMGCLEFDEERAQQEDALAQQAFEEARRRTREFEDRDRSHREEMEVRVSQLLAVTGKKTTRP
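test system = Cerulean-tagged RUNX1 Runt domain (FRET donor) fusion protein | reagent = Venus-CBFb binding partner, 100 nM | incubation = protein complex preformed 1 h, compound exposure 1 h, room temperature, dark | detection = FRET fluorescence | read-out basis = loss of energy transfer signal | controls = 5 µM unlabeled CBFb as full-inhibition high control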
RanGTP-Impb inh – disruptors of Ran-importin-beta complex formation – biochemical, FRET, CFP-Ran, YFP-importin-beta, homogeneous, primary screen. cell-free CFP-Ran/YFP-importin-beta FRET ratio. inhibition, % (no concentration beside the values). 300,000 compounds, 1.1% hits;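 active = more than half of the replicate wells show a fall in the fluorescence ratio signal beyond about 16%, limit read from the data, passing the limit was not always enough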;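 note: 0% = DMSO wells and 100% = Ran loaded with GDP instead of GTP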
Runt-SMMHC FRET – inhibitors of human RUNX1 Runt domain binding to CBFb-SMMHC. Q01196+Q13951. Cerulean-Runt/Venus-CBFb-SMMHC FRET ratio 530/480, 1 h. inhibition, % at 20 µM. 220,000 compounds, 0.74% hits. AID 1434;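 active = mean inhibition across duplicate retests at 20 µM reaching about 50%, limit read from the data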;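 note: 0% = DMSO wells and 100% = wells with excess untagged CBFb-SMMHC; inhibitors lower the FRET ratio by blocking Runt binding to CBFb-SMMHC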
Hck-Nef inh – inhibitors of human Hck kinase activated by Nef; P08631; Recombinant Hck-YEEI plus Nef, Z-Lyte FRET kinase assay; inhibition, % at 20 µM; 220,000 compounds, 0.68% hits;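 active = Hck-Nef kinase inhibition above about 50%, limit read from the data; inactive = inhibition below that limit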;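 note: 0% = DMSO with Hck plus Nef and 100% = Hck alone without Nef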
An asterisk follows results filed as active. In the library only some 1.5% were active in any assay of this set; here they are far more common.

`Cc1ccc(CNC(=O)C2CCCN(c3nc4ccsc4c(=O)s3)C2)cc1` (centres undefined) gave CaV13 ICDI inh -5, Runt-CBFb FRET 1, RanGTP-Impb inh 2, Runt-SMMHC FRET 3 and Hck-Nef inh 39.
Screening N#Cc1ccc(Oc2cnccn2)cc1 returned CaV13 ICDI inh -2 and RanGTP-Impb inh 27*.
Screening CC(C)(C)c1ccccc1NC(=S)NC1CCCC1 returned RanGTP-Impb inh -2.
Screening O=C(Nc1ccc(Cl)c(Cl)c1)Nc1nnc(-c2ccncc2)s1 returned CaV13 ICDI inh -5, Runt-CBFb FRET 2, Runt-SMMHC FRET -2 and Hck-Nef inh 56*.
For Cc1ccc(C(=O)NNc2cc(=O)n(C)c(=O)n2C)cc1C the results were CaV13 ICDI inh -7, Runt-CBFb FRET 20, RanGTP-Impb inh 28*, Runt-SMMHC FRET 49 and Hck-Nef inh 6.
For CCCN1C=CC(=CC=C(C#N)C#N)C=C1 the results were CaV13 ICDI inh -4, Runt-CBFb FRET -14, RanGTP-Impb inh 34*, Runt-SMMHC FRET -30 and Hck-Nef inh -3.
`N#C/C(=C/c1ccc(C(=O)O)cc1)C(=O)NCc1ccccc1` gave CaV13 ICDI inh -7, Runt-CBFb FRET -2, RanGTP-Impb inh 3, Runt-SMMHC FRET 1 and Hck-Nef inh 1.
Screening Cc1nc2sc(C(=O)c3ccccc3)c(N)c2c(C)c1C returned CaV13 ICDI inh -6, Runt-CBFb FRET 54*, RanGTP-Impb inh 0, Runt-SMMHC FRET 3 and Hck-Nef inh 6.
`C=CCn1c(=N)c(C(=O)OCC)cc2c(=O)n3cccc(C)c3nc21` gave Hck-Nef inh 172*.
`CCCSc1nnc(-c2c[nH]c3ccccc23)n1C` gave CaV13 ICDI inh -5, Runt-CBFb FRET 2, RanGTP-Impb inh -3, Runt-SMMHC FRET 2 and Hck-Nef inh 2.
For Cc1cccc(/C=C(\C(=O)C(=O)O)c2ccc3ccccc3n2)c1 the results were CaV13 ICDI inh -5, Runt-CBFb FRET 24, RanGTP-Impb inh 29*, Runt-SMMHC FRET 73* and Hck-Nef inh 40.
`COc1cc2c3nnc(-c4ccc(F)cc4)c-3cn(Cc3ccc(C)cc3)c2cc1OC` gave CaV13 ICDI inh -10, Runt-CBFb FRET -243, RanGTP-Impb inh -118, Runt-SMMHC FRET -146 and Hck-Nef inh -3.
N#Cc1ccccc1OCCN1C(=O)c2ccccc2C1=O was read as CaV13 ICDI inh -8, Runt-CBFb FRET -2, RanGTP-Impb inh -6, Runt-SMMHC FRET 4 and Hck-Nef inh 16.
O=C(c1ccccc1)[C@@H]1[C@@H](C(=O)c2ccc(F)cc2)[C@@]2(C(=O)Nc3ccccc32)[C@H]2c3ccccc3C=CN12 was read as CaV13 ICDI inh -5, Runt-CBFb FRET 0, RanGTP-Impb inh 21*, Runt-SMMHC FRET -1 and Hck-Nef inh 1.
For COc1ccc2nc(N3CCC(C)CC3)c(C#N)cc2c1 the results were CaV13 ICDI inh -11, Runt-CBFb FRET 71*, RanGTP-Impb inh 45*, Runt-SMMHC FRET 70* and Hck-Nef inh 0.
O=C(CC1SC(=NCC2CCCO2)NC1=O)Nc1cccc2ccccc12 (centres undefined) was read as CaV13 ICDI inh -15, Runt-CBFb FRET 81*, RanGTP-Impb inh -2, Runt-SMMHC FRET 0 and Hck-Nef inh 3.
Cc1cc(N)n2nc(C)c(-c3ccc(Cl)cc3)c2n1 was read as CaV13 ICDI inh 0, Runt-CBFb FRET -3, RanGTP-Impb inh -2, Runt-SMMHC FRET -5 and Hck-Nef inh 18.
NSc1nc(N)c2nc(-c3ccccc3)c(-c3ccccc3)nc2n1 was read as CaV13 ICDI inh -5, Runt-CBFb FRET 43, RanGTP-Impb inh 36*, Runt-SMMHC FRET 69* and Hck-Nef inh 20.
Screening O=C(c1cccs1)c1ccc(-c2cccs2)s1 returned CaV13 ICDI inh -15, Runt-CBFb FRET 19, RanGTP-Impb inh 42*, Runt-SMMHC FRET 50 and Hck-Nef inh 1.
Screening CCCc1cc(=O)oc2cc(C)c(CN3CCCC3)c(O)c12 returned CaV13 ICDI inh -4, Runt-CBFb FRET -4, RanGTP-Impb inh 3, Runt-SMMHC FRET -19 and Hck-Nef inh 2.
CCC(=O)NC(Nc1sc2c(c1C(=O)OC)CCN(C)C2)(C(F)(F)F)C(F)(F)F was read as Runt-CBFb FRET 34, RanGTP-Impb inh 66*, Runt-SMMHC FRET 61* and Hck-Nef inh 6.
For CCOc1ccc2nc(NCCNC(=O)Nc3cccc(C)c3)c(C#N)cc2c1 the results were CaV13 ICDI inh -5, Runt-CBFb FRET 88*, RanGTP-Impb inh -2, Runt-SMMHC FRET 38 and Hck-Nef inh 4.
COc1ccc(Cc2nnc(NC(=O)c3cc(OC)c(OC)c(OC)c3)s2)cc1 was read as CaV13 ICDI inh -22 and RanGTP-Impb inh 0.
Cc1sc2nc(CSC(C)C(=O)Nc3ccc(Cl)cn3)[nH]c(=O)c2c1C (centres undefined) was read as CaV13 ICDI inh -5.
For Cc1ccc(C)c(OCCC(=O)OCC(=O)Nc2ccc(N3CCOCC3)cc2)c1 the results were CaV13 ICDI inh -4 and RanGTP-Impb inh inconclusive.
O=C(O)C1Sc2[nH]c(=O)sc2C2c3ccc(O)cc3OC(=O)C12 (centres undefined) was read as CaV13 ICDI inh -3, Runt-CBFb FRET 20, Runt-SMMHC FRET 87* and Hck-Nef inh 30.
Screening CCc1ccccc1NC(=O)CNC(=O)CCNC(=O)Nc1ccccc1 returned CaV13 ICDI inh -4.
Screening COc1ccc(CCNC(=S)Nc2cccc(C)c2C)cc1 returned Runt-CBFb FRET 0, RanGTP-Impb inh 27*, Runt-SMMHC FRET 5 and Hck-Nef inh 5.
Cc1cccc(-n2c(N)c(C(=O)NCCN3CCOCC3)c3nc4ccccc4nc32)c1 was read as Runt-CBFb FRET 79*, RanGTP-Impb inh 85*, Runt-SMMHC FRET 61* and Hck-Nef inh 27.
For CCn1cc(C2C(C(=O)Nc3cc(C)ccn3)=C(C)NC3=C2C(=O)CC(C)(C)C3)c(C)n1 (centres undefined) the results were CaV13 ICDI inh -1, Runt-CBFb FRET 28, RanGTP-Impb inh 3, Runt-SMMHC FRET 69* and Hck-Nef inh 28.
Cc1ccc(OCC(=O)NNC(=O)CCc2ccccc2)c(Br)c1 was read as CaV13 ICDI inh -3 and RanGTP-Impb inh 2.
Cc1ccc(Cn2c(=N)c(C(=O)NC3CCCC3)cc3c(=O)n4ccccc4nc32)cc1 was read as RanGTP-Impb inh -1.
`COc1ccc(NC(=O)CCc2nnc3ccc(N4CCC(C)CC4)nn23)cc1OC` gave CaV13 ICDI inh -3 and RanGTP-Impb inh -1.
COc1ccc(-c2ccc(-c3noc(-c4ccccc4OC)n3)c(OC)n2)cc1 was read as Runt-CBFb FRET 14, RanGTP-Impb inh 35*, Runt-SMMHC FRET 44 and Hck-Nef inh 3.
